Data from article PMC8233206 (The Journal of Biological Chemistry, 2021).
Like-named read-outs stand apart in the source and are kept apart here. One block for each compound: values may come before it.

How the values were obtained:
Panc03.27 cells = assay: Seahorse XF glycolysis stress assay, glucose-induced ECAR; format: cell-based, human
How it was run: (§1)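 Seeded 48 h before in growth medium (1.5 × 10⁴ Panc03.27, MDA-MB-231, HPNE; 1.2 × 10⁴ Mia Paca-2; 2.0 × 10⁴ QGP1). MCT1/2 inhibitor 0.5 μM or DMSO added 4 h pre-assay. Medium: DMEM without NaHCO₃, 2 mM glutamine, 5 mM glucose, pH 7.4. Injected in order: 2 mM sodium pyruvate, 10 mM glucose, 2 μM oligomycin, 50 mM 2-DG. Glucose-induced/baseline ECAR ratio, normalized to Hoechst cell counts and 0 mM pyruvate; three experiments.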

MDA-MB-231 cells = assay: as above; format: cell-based, human
How it was run: as §1

HPNE cells = assay: as above; format: cell-based, human
How it was run: as §1

QGP1 cells = assay: as above; format: cell-based, human
How it was run: as §1

Mia Paca-2 cells = assay: as above; format: cell-based, human
How it was run: as §1

[1] = test system: LDH in extracts from Panc03.27 cells; assay: LDH enzyme kinetics in cell extracts; format: biochemical, human; details: Panc03.27 cell extract
How it was run: (§2)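 Cells washed in ice-cold PBS, lysed in ice-cold LDH assay lysis buffer, protein measured by Coomassie. Extract mixed with Tris/NaCl/NADH buffer and Tris/NaCl/pyruvate (0–30 mM). Plate shaken 30 s, then A340 read five times at 30-s intervals; initial velocities from NADH oxidation. Enzyme-free and pyruvate-free controls run. Vmax, Vpeak, apparent Km and Ki from biphasic curve fits. Triplicate, three independent experiments; mean ± SE.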

[2] = test system: LDH in extracts from HPNE cells; assay: LDH enzyme kinetics in cell extracts; format: biochemical, human; details: HPNE cell extract
How it was run: as §2

[3] = test system: LDH in extracts from MDA-MB-231 cells; assay: LDH enzyme kinetics in cell extracts; format: biochemical, human; details: MDA-MB-231 cell extract
How it was run: as §2

[4] = test system: LDH in extracts from Mia Paca-2 cells; assay: LDH enzyme kinetics in cell extracts; format: biochemical, human; details: Mia Paca-2 cell extract
How it was run: as §2

[5] = biological target: purified human recombinant LDHA (Homo sapiens, UniProt P00338); assay: LDH coupled-enzyme kinetic assay; format: biochemical
bovine heart LDH = bovine heart LDH (Bos taurus, UniProt Q5E9B1); assay: LDH coupled-enzyme kinetic assay; format: biochemical
bovine heart LDH, sequence (Q5E9B1 2-334): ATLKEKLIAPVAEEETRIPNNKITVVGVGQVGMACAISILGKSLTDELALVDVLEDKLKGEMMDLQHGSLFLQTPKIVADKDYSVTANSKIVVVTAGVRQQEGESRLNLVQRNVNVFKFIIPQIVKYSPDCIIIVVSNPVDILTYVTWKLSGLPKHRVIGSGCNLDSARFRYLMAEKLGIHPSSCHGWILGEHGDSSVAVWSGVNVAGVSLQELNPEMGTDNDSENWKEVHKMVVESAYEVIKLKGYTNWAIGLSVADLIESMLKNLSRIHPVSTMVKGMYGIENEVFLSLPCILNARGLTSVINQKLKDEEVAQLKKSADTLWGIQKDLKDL

[6] = test system: LDH in extracts from QGP1 cells; assay: LDH enzyme kinetics in cell extracts; format: biochemical, human; details: QGP1 cell extract
How it was run: as §2

human recombinant LDHB = human recombinant LDHB (Homo sapiens, UniProt P07195); assay: LDH coupled-enzyme kinetic assay; format: biochemical
human recombinant LDHB, sequence (P07195 whole entry): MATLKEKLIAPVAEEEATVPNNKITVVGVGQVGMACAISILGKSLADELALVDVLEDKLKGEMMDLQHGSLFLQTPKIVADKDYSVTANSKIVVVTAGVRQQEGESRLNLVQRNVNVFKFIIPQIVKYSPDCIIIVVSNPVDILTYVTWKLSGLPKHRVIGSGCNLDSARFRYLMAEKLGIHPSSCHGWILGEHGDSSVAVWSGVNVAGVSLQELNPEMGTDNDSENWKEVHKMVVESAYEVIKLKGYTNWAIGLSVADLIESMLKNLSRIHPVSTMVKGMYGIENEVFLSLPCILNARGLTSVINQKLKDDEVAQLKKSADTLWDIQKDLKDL

[7] = humans; 230 mM at 5 ml/s injection rate; cited from earlier work
[8] = mice; injection of 80 mM hyperpolarized solution; cited from earlier work
[9] = 0.5 μM AZD3965 pretreatment 4 h, 5 mM glucose, vs DMSO control
[10] = read-out: Ki (apparent, substrate inhibition)
[11] = 2 mM sodium pyruvate, medium with 5 mM glucose, DMSO control
[12] = LDH bovine heart, pyruvate 0–30 mM

SMILES: Cc1[nH]nc(C(F)(F)F)c1Cc1sc2c(c1C(=O)N1C[C@](C)(O)CO1)c(=O)n(C)c(=O)n2C(C)C [AZD3965, reference compound]
Effect on 2 mM pyruvate-induced inhibition of glucose-stimulated ECAR (Panc03.27 cells; [9]): blocked | Effect on 2 mM pyruvate-induced inhibition of glucose-stimulated ECAR (MDA-MB-231 cells; [9]): no significant effects | Effect on 2 mM pyruvate-induced inhibition of glucose-stimulated ECAR (HPNE cells; [9]): blocked | Effect on 2 mM pyruvate-induced inhibition of glucose-stimulated ECAR (QGP1 cells; [9]): blocked | Effect on 2 mM pyruvate-induced inhibition of glucose-stimulated ECAR (Mia Paca-2 cells; [9]): blocked

Ki [5]: 5.33 ± 0.49 mM | Vmaz (maximal initial velocity from activation curve fit) ([5]; rLDHA, pyruvate 0–30 mM): 1.00 ± 0.04 ΔAbs/s∗10^−3/μg protein | Vpeak (peak initial velocity of the biphasic curve fit) ([5]; rLDHA, pyruvate 0–30 mM): 0.75 ΔAbs/s∗10^−3/μg protein | Ki (bovine heart LDH): 1.75 ± 0.11 mM | Vmaz (maximal initial velocity from activation curve fit) (bovine heart LDH; [12]): 3.23 ± 0.10 ΔAbs/s∗10^−3/μg protein | Vpeak (peak initial velocity of the biphasic curve fit) (bovine heart LDH; [12]): 2.08 ΔAbs/s∗10^−3/μg protein | Ki (human recombinant LDHB): 2.88 ± 0.4 mM | Vmaz (maximal initial velocity from activation curve fit) (human recombinant LDHB; rLDHB, pyruvate 0–30 mM): 1.00 ± 0.05 ΔAbs/s∗10^−3/μg protein | Vpeak (peak initial velocity of the biphasic curve fit) (human recombinant LDHB; rLDHB, pyruvate 0–30 mM): 0.75 ΔAbs/s∗10^−3/μg protein
SMILES: CC(=O)C(=O)O [pyruvate]
Vmaz (maximal initial velocity from activation curve fit) [1]: 2.00 ± 0.07 ΔAbs/s∗10^−3/μg protein | Vpeak (peak initial velocity of the biphasic curve fit) [1]: 1.56 ΔAbs/s∗10^−3/μg protein | Ki [1, 10]: 2.33 ± 0.21 mM | Km ([1]; read-out: Km (apparent)): 50 µM | Vmaz (maximal initial velocity from activation curve fit) [2]: 2.71 ± 0.08 ΔAbs/s∗10^−3/μg protein | Vpeak (peak initial velocity of the biphasic curve fit) [2]: 1.98 ΔAbs/s∗10^−3/μg protein | Ki [2, 10]: 2.67 ± 0.2 mM | Km ([2]; read-out: Km (apparent)): 90 ± 10 µM | Vmaz (maximal initial velocity from activation curve fit) [3]: 2.98 ± 0.17 ΔAbs/s∗10^−3/μg protein | Vpeak (peak initial velocity of the biphasic curve fit) [3]: 2.20 ΔAbs/s∗10^−3/μg protein | Ki [3, 10]: 3.39 ± 0.5 mM | Km ([3]; read-out: Km (apparent)): 100 ± 20 µM | Decrease of glucose-stimulated ECAR (Panc03.27 cells; [11]): > 30% | Vmaz (maximal initial velocity from activation curve fit) [4]: 0.88 ± 0.03 ΔAbs/s∗10^−3/μg protein | Vpeak (peak initial velocity of the biphasic curve fit) [4]: 0.66 ΔAbs/s∗10^−3/μg protein | Ki [4, 10]: 4.26 ± 0.32 mM | Km ([4]; read-out: Km (apparent)): 110 ± 10 µM | Decrease of glucose-stimulated ECAR (MDA-MB-231 cells; [11]): > 30% | Decrease of glucose-stimulated ECAR (HPNE cells; [11]): less than 10% | Decrease of glucose-stimulated ECAR (QGP1 cells; [11]): > 30% | Vmaz (maximal initial velocity from activation curve fit) [6]: 1.85 ± 0.05 ΔAbs/s∗10^−3/μg protein | Vpeak (peak initial velocity of the biphasic curve fit) [6]: 1.42 ΔAbs/s∗10^−3/μg protein | Ki [6, 10]: 3.42 ± 0.25 mM | Km ([6]; read-out: Km (apparent)): 80 ± 10 µM | Decrease of glucose-stimulated ECAR (Mia Paca-2 cells; [11]): > 30%

SMILES: CC(=O)[13C](=O)O [[1-^13C]pyruvate]
Blood pyruvate concentration [7]: ≥ 2 mM | Blood pyruvate concentration [8]: ~8 mM
